Bioassay records as filed in PubChem BioAssay.
Most compounds without a hit are left out; they make up all but 2.2% or so of the library.
GalR3 antagonist = GalR3 antagonists in HEK293 cells, primary screen, cell-based, fluorescence readout. Galanin receptor type 3 (Homo sapiens), O60755. HEK293 GalR3-CNG cAMP membrane potential fluorescence; galR3 body fused to GalR1 C-terminus. inhibition, % at 3 µM. actives 0.44% (n = 360,000);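 active means inhibition above the screen-wide average plus 3 SD, cut at about 13% in these data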;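 further: forskolin and galanin both at EC90 stimulate the cells; cAMP rise reported by CNG channel membrane potential dye signal; 0% = forskolin plus galanin with DMSO and 100% = forskolin alone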
NR2E3 ag-1 = NR2E3 agonists in two-hybrid cells, primary screen, cell-based, luminescence, CHO-S, Gal4-NCOR/VP16-NR2E3. actives 0.35% (n = 360,000). AID 602229, 2012. inhibition of corepressor binding, % at 3.98 µM. luciferase;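 active means inhibition above the mean of all tested compounds plus 3 SD, cut at about 70% in these data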;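 further: 0% = DMSO with NR2E3 transfected cells and 100% = cells lacking NR2E3 construct; higher means lower luciferase signal from less NR2E3 corepressor binding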
Target sequence (Q9Y5X4 whole entry, looked up, the tested form may be a part): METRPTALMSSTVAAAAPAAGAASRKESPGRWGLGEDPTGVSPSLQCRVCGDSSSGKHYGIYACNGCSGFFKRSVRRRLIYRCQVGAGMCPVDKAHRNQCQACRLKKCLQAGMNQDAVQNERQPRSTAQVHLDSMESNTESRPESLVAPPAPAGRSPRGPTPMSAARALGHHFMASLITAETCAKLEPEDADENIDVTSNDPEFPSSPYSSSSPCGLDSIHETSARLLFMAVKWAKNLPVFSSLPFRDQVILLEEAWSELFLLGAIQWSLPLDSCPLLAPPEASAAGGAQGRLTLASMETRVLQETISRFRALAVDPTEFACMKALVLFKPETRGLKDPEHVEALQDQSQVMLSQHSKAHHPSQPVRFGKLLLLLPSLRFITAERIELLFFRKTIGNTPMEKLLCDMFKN
NR2E3 ag-2 = inhibitors of NR2E3-RetCOR corepressor binding, primary screen, NR2E3 agonist project, biochemical, TR-FRET, GST-NR2E3, biotin-RetCOR; 1536-well; Photoreceptor-specific nuclear receptor (Homo sapiens), Q9Y5X4; actives 0.12% (n = 320,000); AID 2300, 2010; inhibition of corepressor binding, % at 4.78 µM;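 active means percent inhibition above the cutoff of mean plus 3 SD of all tested compounds, set per screening campaign, cut at about 20% in these data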;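 further: 0% = DMSO wells and 100% = biotin wells as full block of FRET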
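Format: 1536-well format; test system: GST-NR2E3 and biotin-RetCOR proteins; read-out basis: percent inhibition of TR-FRET ratio; timing: 5 h incubation at 4 °C; detection: time-resolved FRET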
SMARCA2 activ = SMARCA2 (BRM) function activators, primary screen, cell-based, luminescence, high throughput; activation, % at 9.1 µM; MG213 cells, MMTV-luciferase reporter, dexamethasone, overnight; actives 1% (n = 370,000); in the data active means activation above about 7.8%;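 further: 0% = vehicle wells and 100% = reference activator wells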
NR2F2 inh = NR2F2 transcriptional activity inhibitors, primary screen, cell-based, luciferase reporter, HEK293T, luminescence; COUP transcription factor 2 (Homo sapiens), P24468; HEK293T NGFI-A luciferase reporter; inhibition, % at 8.6 µM; actives 0.7% (n = 370,000); AID 686940, 2013;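 active means inhibition above a per-plate cutoff, mean inhibition of test wells between control levels plus 3 SD, cut at about 38% in these data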;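 further: cells cotransfected with COUP-TFII expression vector driving the NGFI-A reporter; 0% = median of COUP-TF2 test wells and 100% = reporter-only cells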
SMARCA2 act conf = SMARCA2 (BRM) function activators, confirmation, cell-based, luminescence, triplicate; activation, % at 9.1 µM; actives 30% (n = 3,500); shares compounds with SMARCA2 activ; MG213 cells, MMTV-luciferase with dexamethasone, overnight; MG213 cells expressing E1A, Rb sequestered; DMSO wells 0%, reference activator 100%; AID 652260, 2013;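 active means activation above its plate's cutoff, the mean activation of tested wells plus 3 SD, cut at about 7.9% in these data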
GAL4-VP16 Luc = GAL4-VP16 luciferase reporter activation, counter-screen for SMARCA2 (BRM) activator project, cell-based, pG5luc, luminescence, high throughput; shares compounds with SMARCA2 activ; HEK293 GAL4-VP16 pG5luc reporter; scaled: DMSO wells 0%, SAHA wells 100%; activation, % at 9.1 µM; actives 41% (n = 3,500); AID 686939, 2013;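 active means activation above the solvent-only control well mean plus 3 SD, averaged across control plates, cut at about 5.2% in these data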
The depositor's hits bear a star.

What do the screens show for `CCN(CC)CCCNc1nc(-c2ccccc2)nc2ccccc12`?
GalR3 antagonist: -0.3; NR2E3 ag-1: 6.5; NR2E3 ag-2: 2.9; SMARCA2 activ: 2.9; NR2F2 inh: -6.8

What do the screens show for `CC(=O)N1CCc2cc(S(=O)(=O)N3CCc4ccccc4C3)ccc21`?
GalR3 antagonist: 1.9; NR2E3 ag-1: 17.0; NR2E3 ag-2: 2.1; SMARCA2 activ: -5.2; NR2F2 inh: -1.7

How did CCCCCN1CCCCC(NC(=O)c2ccc(C)cc2)C1=O (stereo not drawn) do in these assays?
SMARCA2 activ: -1.0; NR2F2 inh: -4.5

How did Cc1ccc(NCCC(=O)c2cccc([N+](=O)[O-])c2)cc1 do in these assays?
GalR3 antagonist: -4.3; NR2E3 ag-1: -18.8; NR2E3 ag-2: 0.7; SMARCA2 activ: 9.4*; NR2F2 inh: -2.4; SMARCA2 act conf: 8.0*; GAL4-VP16 Luc: 1.4

How did COc1ccc(-n2c(COc3ccc(Cl)cc3)nnc2SCC(=O)c2ccc(-c3ccccc3)cc2)cc1 do in these assays?
SMARCA2 activ: -6.0; NR2F2 inh: 0.8

What do the screens show for `COc1cccc(NC(=O)c2ccc3nsnc3c2)c1`?
GalR3 antagonist: -9.0; NR2E3 ag-1: -102.1; NR2E3 ag-2: 1.6; SMARCA2 activ: 8.1*; NR2F2 inh: -33.0; SMARCA2 act conf: 3.7; GAL4-VP16 Luc: 10.3*

What do the screens show for `COc1cccc(N/C(SCc2cccc([N+](=O)[O-])c2)=C(/C#N)C(N)=O)c1`?
GalR3 antagonist: -0.1; NR2E3 ag-1: -31.5; NR2E3 ag-2: 4.5; SMARCA2 activ: 0.5; NR2F2 inh: 32.3

Results for Oc1cccc2ccc(/C=C/c3c(F)cccc3Cl)nc12 ?
GalR3 antagonist: -0.1; NR2E3 ag-1: -173.8; NR2E3 ag-2: -0.7; SMARCA2 activ: 11.0*; NR2F2 inh: -55.7; SMARCA2 act conf: -12.2; GAL4-VP16 Luc: 16.2*

Results for CCCC/C=C1/[C@@H](C(C)C)N(Cc2ccc3c(c2)OCO3)C2=N[C@H](c3ccccc3)CC(=O)N21 ?
NR2F2 inh: 4.5

What do the screens show for `C#CCNC(=O)C[C@H]1C[C@@]2(C(=O)OC)C(=C[C@H](C(C)C)O[C@@H]2C2CC2)N(CCc2ccc(OC)c(OC)c2)C1=O`?
SMARCA2 activ: 0.1; NR2F2 inh: -2.0

How did CCCNC(=O)C1(C)CCCN(C(=O)c2cccc(Cl)c2)C1 (stereo not drawn) do in these assays?
GalR3 antagonist: -3.7; NR2E3 ag-1: -2.7; SMARCA2 activ: 9.3*; NR2F2 inh: -16.3; SMARCA2 act conf: 0.4; GAL4-VP16 Luc: 1.1

What do the screens show for `Nc1ccc(OCc2ccccc2)cc1`?
GalR3 antagonist: 1.3; NR2E3 ag-1: -30.5; NR2E3 ag-2: -0.7; SMARCA2 activ: -0.8; NR2F2 inh: 14.4

How did CCN(CC)C(=O)C1=C(C)N(Cc2ccc(F)cc2)C(=O)C(CC(=O)NCc2ccco2)C1 (stereo not drawn) do in these assays?
GalR3 antagonist: -4.9; NR2E3 ag-1: 6.2; SMARCA2 activ: 8.4*; NR2F2 inh: -5.6; SMARCA2 act conf: -5.9; GAL4-VP16 Luc: 0.7

Results for O=C(O)c1ccc(/C=C/c2ccc3cccc(O)c3n2)cc1 ?
GalR3 antagonist: -0.3; NR2E3 ag-1: -147.8; SMARCA2 activ: 8.0*; NR2F2 inh: -30.9; SMARCA2 act conf: 15.6*; GAL4-VP16 Luc: 6.2*

What do the screens show for `CCOC(=O)c1sc(N/N=C/c2ccccc2)nc1C`?
GalR3 antagonist: -5.5; NR2E3 ag-1: -150.4; NR2E3 ag-2: -3.8; SMARCA2 activ: 8.7*; NR2F2 inh: -34.4; SMARCA2 act conf: 21.0*; GAL4-VP16 Luc: 13.3*

How did CC(NC(=O)CCSCc1ccccc1F)c1ccccc1 (stereo not drawn) do in these assays?
GalR3 antagonist: -11.8; NR2E3 ag-1: -32.0; NR2E3 ag-2: -3.0; SMARCA2 activ: 12.4*; NR2F2 inh: -19.6; SMARCA2 act conf: 3.2; GAL4-VP16 Luc: 3.7
